SMILES strings stand for the structures. Like-named read-outs stand apart in the source and are kept apart here. Where a SMILES comes first, the peptide text is derived from it. The star is where a group is joined. Cbz = O=C(OCc1ccccc1)*

Data set [1] relates to DB cells. Description: DB cell proliferation analysis. The format is cell-based, human. To be noted: for Reduction of cell growth compared to DMSO: 0.5 μM, 12 days. The procedure, abridged: (§1)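 DB cells in RPMI 1640 with 10% FBS (37 °C, 5% CO₂), seeded at 100K cells/mL in 12-well plates. Dosed with 0.01–10 μM or 0.5 μM test compound, or DMSO. Every 3 days, media exchanged, cells split back to seeding density and re-dosed, for up to 12 days. Trypan blue automated counts gave cells/mL and % viability. % proliferation relative to DMSO at each time point; EC50 from four-parameter log(inhibitor) fit.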

The next data set relates to H3K27me3. In words: H3K27me3 levels by western blot in DB cells. The format is cell-based, human. Conditions: 3 μM for 96 hr. The procedure, abridged:
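H3K27me3 by western blot: DB cells seeded at 50,000 cells/well and treated with 3 μM test compound or DMSO for 96 hr. PBS-washed cells lysed in Cytobuster with protease inhibitors and benzonase. Samples boiled with reducing Laemmli buffer, separated on 4–15% gels, transferred to PVDF. Densitometry normalized to GAPDH and expressed relative to DMSO.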

The target in data set [2] is PRC2 components EED and EZH2^WT/EZH2^Y641N (Homo sapiens, UniProt O75530+P40337). In words: Degradation of PRC2 components by western blot in DB cells. The format is cell-based. Conditions: for Degradation of EED and EZH2^WT/EZH2^Y641N at 96 hr: DB cells, 3 μM for 96 hr.
The next data set relates to tumor growth. Conditions: once daily intraperitoneal administration, 150 mg/kg; cited from earlier work.
In data set [3] the test system is triple negative breast cancer (TNBC) cells. Conditions: cited from earlier work.
For data set [4], the target named is biotinylated EED and His-VHL (Homo sapiens, UniProt O75530+P40337). Description: TR-FRET ternary complex formation assay. The format is binding. Conditions: EED-biotin and His-VHL, dose response up to 10 μM. In short, it runs like this: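 Ternary complex TR-FRET: biotinylated EED (residues 1–441, 160 nM) and His-VHL (residues 1–154, 320 nM) with Eu-streptavidin (2 nM) and ULight anti-6xHis (100 nM). Buffer: 20 mM Tris pH 7.5, 150 mM NaCl, Tween 20, 2 mM DTT, 1% DMSO. 10-point three-fold series from 10 μM; 4 h in dark. Read 665/615 ratio (320 nm excitation), minus no-compound wells. Technical triplicates; two independent experiments, standard error.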

Data set [5] has as its system EZH2^WT/EZH2^Y641N. To be noted: read-out: EZH2^WT/EZH2^Y641N DC50; DB cells; cited from earlier work.
Data set [6] is described as follows: Solubility observed in ternary complex assay. It counts as physicochemical. To be noted: above 10 μM in ternary complex assay.
A further data set relates to Caco-2. In words: Caco-2 permeability assay. It counts as in vitro ADME.
Data set [7] deals with DB cells. In words: DB cell viability. The format is cell-based, human. Conditions: 12 days, top concentrations tested (5 – 10 μM). In short, it runs like this: as §1
The target of another data set is His-tagged EED (Homo sapiens, UniProt O75530). In words: EED binding TR-FRET assay. To be noted: result in words. In short, it runs like this: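 EED binding by TR-FRET displacement of a biotinylated EED ligand (15 nM). Mix held EED-6xHis (15 nM), ULight anti-6xHis antibody (10 nM) and Eu-W1024 streptavidin (2 nM). Test compounds run as 10-point dose–response, top final concentration 10 μM. IC50 from three biological replicates ± standard deviation.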

The test system of data set [8] is EZH2^WT/EZH2^Y641N. In words: EZH2 degradation by western blot in DB cells. The format is cell-based, human. Conditions: % degradation at 3 μM after 24 hr. In short, it runs like this: (§2)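 DB cells seeded at 800,000 cells/well and dosed from DMSO stock for 24 hr; dose–response 0.01–3 μM. Cells washed with PBS and lysed in Cytobuster with protease inhibitors and benzonase. Normalized lysate boiled with reducing Laemmli buffer, run on 4–15% gels, blotted to PVDF, detected by fluorescence or ECL. Band densitometry normalized to GAPDH, then to DMSO, gave % degradation; EED quantified from lower ~55 kDa band. DC50 from three-parameter fit; Dmax = % degradation at 3 μM, 24 hr.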

Another data set has as its system SUZ12. Description: SUZ12 degradation by western blot in DB cells. Conditions: % degradation at 3 μM after 24 hr. It counts as cell-based, human. The procedure, abridged: as §2
A further data set has as its target EED (Homo sapiens, UniProt O75530). Description: EED degradation by western blot in DB cells. It counts as cell-based. The procedure, abridged: as §2

Chain of biotinylated EED and His-VHL (O75530 whole entry, the tested form may be a part): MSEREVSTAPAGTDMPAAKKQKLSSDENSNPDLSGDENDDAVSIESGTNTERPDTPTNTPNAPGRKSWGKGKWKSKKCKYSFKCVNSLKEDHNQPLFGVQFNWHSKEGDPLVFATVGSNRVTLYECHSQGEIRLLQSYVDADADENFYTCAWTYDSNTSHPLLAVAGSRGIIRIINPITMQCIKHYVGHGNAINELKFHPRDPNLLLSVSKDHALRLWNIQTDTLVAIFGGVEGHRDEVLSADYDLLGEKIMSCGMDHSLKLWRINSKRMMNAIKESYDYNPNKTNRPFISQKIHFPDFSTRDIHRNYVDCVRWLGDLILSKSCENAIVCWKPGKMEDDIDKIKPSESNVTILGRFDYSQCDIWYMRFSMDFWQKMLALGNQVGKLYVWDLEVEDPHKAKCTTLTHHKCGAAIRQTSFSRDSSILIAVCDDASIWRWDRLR
Chain of biotinylated EED and His-VHL (P40337 1-154): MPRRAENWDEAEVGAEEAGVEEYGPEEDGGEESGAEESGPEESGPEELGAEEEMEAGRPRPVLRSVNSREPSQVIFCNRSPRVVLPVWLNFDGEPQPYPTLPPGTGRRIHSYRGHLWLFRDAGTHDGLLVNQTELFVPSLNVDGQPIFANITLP
Chain of EED (O75530 whole entry): as the sequence (O75530 whole entry, the tested form may be a part) above
Chain of His-tagged EED (O75530 whole entry): as the sequence (O75530 whole entry, the tested form may be a part) above

With `CS(=O)(=O)c1ccc(-c2cnc(NCc3ccco3)n3cnnc23)cc1` [EED226], the “Reduction of cell growth compared to DMSO” value (from here on “Reduction of cell growth”) in the data set with DB cells [1] was 24%. Also, in the data set on H3K27me3, the “Decrease in H3K27me3 levels” value was 63%.
Consider `CC(C)C[C@@H](C=O)NC(=O)[C@H](CC(C)C)NC(=O)[C@H](CC(C)C)NC(=O)OCc1ccccc1` [MG132] (Cbz-Leu-Leu-Leu-aldehyde), for which, in [2] (added prior to UNC7700 cell treatment), the “Effect of proteasome inhibitor pretreatment on UNC7700 mediated PRC2 degradation” value is recorded as “blocks PRC2 degradation”.
In the case of `Cc1cc(C)c(CNC(=O)c2cc(-c3ccc(N4CCN(CCNC(=O)CC56CC7CC(CC(C7)C5)C6)CC4)nc3)cc3c2cnn3C(C)C)c(=O)[nH]1` [MS1943], the “Tumor growth in vivo” value in the data set on tumor growth is “suppresses tumor growth in vivo”. Further, the “Anti-proliferative effect in TNBC cells” value in [3] is given as “anti-proliferative”.
Consider `CCCc1cc(C)[nH]c(=O)c1CNC(=O)c1cc(-c2ccc(N3CCN(C(C)C)CC3)nc2)cc2c1cnn2C(C)C` [UNC1999], for which, in the data set with DB cells [1], the “Reduction of cell growth” value came to 28%. The “Decrease in H3K27me3 levels” value in the data set on H3K27me3 was 76%.
As for `Cc1ncsc1-c1ccc(CNC(=O)[C@@H]2C[C@@H](O)CN2C(=O)[C@@H](NC(=O)CCCNC(=O)c2ccc(-c3cnc(NCc4ccco4)n4cnnc34)cc2)C(C)(C)C)cc1` [UNC6852], in [4], the “PROTAC concentration at maximum peak height of ternary complex TR-FRET signal” value was “around 1 μM” and the “Ternary complex TR-FRET signal, in words” value is given as “signs of a bell-shaped curve”. In addition, the “Reduction of cell growth” value in the data set with DB cells [1] is reported as 8%. Further, the “Decrease in H3K27me3 levels, in words” value with H3K27me3 is “only a small decrease in H3K27me3 levels”. Moreover, the DC50 in the data set with EZH2^WT/EZH2^Y641N [5] is 670 ± 240 nM. The Solubility result in data set [6] is listed as “poor solubility observed above this concentration”. In [2], the “Degradation of EED and EZH2^WT/EZH2^Y641N at 96 hr” value is “substantial degradation of EED and EZH2^WT/EZH2^Y641N”.
Consider `Cc1ncsc1-c1ccc(CNC(=O)[C@H]2C[C@@H](O)CN2C(=O)[C@@H](NC(=O)CCCNC(=O)c2ccc(-c3cnc(NCc4ccco4)n4cnnc34)cc2)C(C)(C)C)cc1` [UNC7043], for which, in [4], the “Ternary complex TR-FRET signal, in words” value is recorded as “do not show any increase in FRET signal”.
With `Cc1ncsc1-c1ccc(CNC(=O)[C@@H]2C[C@@H](O)CN2C(=O)[C@@H](NC(=O)C2CC(NC(=O)c3ccc(-c4cnc(NCc5ccco5)n5cnnc45)cc3)C2)C(C)(C)C)cc1` (stereo partly drawn) [UNC7700], in the data set with Caco-2, the Caco-2 permeability result is “below the limit of detection of the assay”. Further, the “Percent recovery in Caco-2 assay” value with Caco-2 (from the donor compartment, cell lysate, and assay well) was 79–106%. For the same compound, in [4], the “PROTAC concentration at maximum peak height of ternary complex TR-FRET signal” value is “around 1 μM” and the “Ternary complex TR-FRET signal, in words” value is reported as “much weaker compared to UNC6852”. In the data set with DB cells [7], the “Loss in cell viability” value is on record as about 30%. In addition, the “Reduction of cell growth” value with DB cells [1] came to 46%. In addition, in the data set with DB cells [1] (read-out: Proliferation EC50 after 9 days, 0.01 – 10 μM, 9 days), the EC50 is 2600 ± 1900 nM. Moreover, in the data set on DB cells [1] (read-out: Proliferation EC50 after 12 days, 0.01 – 10 μM, 12 days), the EC50 was 790 ± 530 nM. In the data set with H3K27me3, the “Decrease in H3K27me3 levels” value is 85%. Besides, the “EED binding (TR-FRET IC50)” value on His-tagged EED is “equally potent binders of EED”. In addition, the “EZH2^WT/EZH2^Y641N Dmax” value in the data set on EZH2^WT/EZH2^Y641N [8] stood at 86%. In the data set with SUZ12, the “SUZ12 Dmax” value is 44%. In addition, the “EED Dmax” value at EED (% degradation at 3 μM after 24 hr) was found to be 84%. Also, on EED (read-out: EED DC50, 24 hr, dose response 0.01–3 μM, western blot), the DC50 stood at 111 nM. Also, the “Degradation of EED and EZH2^WT/EZH2^Y641N at 96 hr” value in data set [2] was “complete degradation of EED and EZH2^WT/EZH2^Y641N”.
